NPY Y1 blocker = NPY-Y1 (human) receptor antagonism; inhibition, % at 3.6 µM; actives 1% (n = 200,000); HEK293-CNG Y1 cells, membrane potential fluorescence; NPY at EC95, then isoproterenol; P25929; AID 1040;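 active means inhibition above the campaign mean inhibition of all tested compounds plus 3 SD, cut at about 20% in these data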;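 further: 0% = DMSO wells given NPY plus isoproterenol and 100% = isoproterenol alone without NPY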
Target sequence (P25929 whole entry, looked up): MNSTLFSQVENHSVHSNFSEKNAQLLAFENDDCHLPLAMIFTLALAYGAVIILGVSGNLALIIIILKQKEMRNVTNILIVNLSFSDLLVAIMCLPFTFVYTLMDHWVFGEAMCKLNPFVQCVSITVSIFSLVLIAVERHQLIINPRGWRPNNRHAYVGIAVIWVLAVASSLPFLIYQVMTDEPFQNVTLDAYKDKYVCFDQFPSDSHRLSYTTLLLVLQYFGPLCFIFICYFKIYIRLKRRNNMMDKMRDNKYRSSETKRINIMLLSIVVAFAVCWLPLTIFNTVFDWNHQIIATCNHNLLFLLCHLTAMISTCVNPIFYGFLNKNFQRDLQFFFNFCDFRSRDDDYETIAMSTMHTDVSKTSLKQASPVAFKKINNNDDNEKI
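Test system – HEK293 Y1/CNG channel cell line · Also added – NPY agonist 25 nM, then isoproterenol 1 µM plus Ro 20-1724 25 µM · Compound dosing – one concentration, 3.6 µM, in 0.4% DMSO · Schedule – compound incubation 1 h at room temperature, readout 45 min post-stimulation · Technique – fluorescence, membrane potential probe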
NPY-Y2 antag = antagonists of human neuropeptide Y receptor Y2; inhibition, % at 2.7 µM; NPY-Y2 expressing cells, antagonist mode; AID 793; actives 0.99% (n = 140,000);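 further: 0% = vehicle with agonist challenge and 100% = reference antagonist with challenge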
NPY-Y2 PAM-ag = human NPY-Y2 potentiation or agonism, primary screen. cells expressing NPY-Y2, potentiator/agonist read-out. P49146. AID 1359. activation, % at 3.6 µM. actives 0.45% (n = 220,000); in the data active means activation above about 27%;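 further: cells stimulated with NPY near EC25 plus isoproterenol at EC100; 0% = vehicle plus submaximal agonist and 100% = vehicle plus saturating agonist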
NPY-Y1 PAM-ag = potentiators or agonists of human neuropeptide Y receptor Y1 | P25929 | actives 0.37% (n = 220,000) | AID 1304 | activation, % at 3.6 µM | NPY-Y1 expressing cells, potentiator/agonist activation; in the data active means activation above about 33%, passing the limit was not always enough;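 further: cells stimulated with NPY at EC10 then isoproterenol at EC100; 0% = low agonist plus stimulus and 100% = saturating agonist plus stimulus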
NPY-Y1 ant conf = human NPY-Y1 antagonism, confirmation; shares compounds with NPY Y1 blocker; HEK293-CNG NPY-Y1, membrane potential fluorescence, cAMP; NPY challenge against isoproterenol-raised cAMP; inhibition, % at 3.6 µM; actives 21% (n = 1,200); AID 1254; in the data active means inhibition above about 20%;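 further: 0% = vehicle with agonist plus stimulus and 100% = stimulus alone without agonist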
NPY-Y2 antag ct = antagonizes human NPY-Y2, counter-screen to NPY-Y1 antagonists | actives 28% (n = 1,200) | AID 1255 | HEK293 NPY-Y2 CNG membrane potential fluorescence, antagonism; cells given NPY, then isoproterenol | inhibition, % at 3.6 µM | shares compounds with NPY Y1 blocker;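 further: 0% = DMSO with agonist challenge and 100% = reference antagonist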
* marks the source's active call; other numbers are inactive results; x = no result shown. Only some compounds are listed: those with a hit (about 1.8% of all), similar ones and a draw of the others. Unless noted, no stated cut-off is given here; in the data, active means inhibition above about 17%; inactive means the rest.

SMILES	NPY Y1 blocker	NPY-Y2 antag	NPY-Y2 PAM-ag	NPY-Y1 PAM-ag	NPY-Y1 ant conf	NPY-Y2 antag ct
O=C(Nc1ccccc1)C1=C[C@H](c2csc3ccccc23)C[C@H](OCc2ccc(CO)cc2)O1	26*	x	-15	-3	9	8
CC(C)C(=O)NNC(=O)c1csc(-c2cccs2)n1	x	x	-1	7	x	x
O=C(CCCc1cccs1)Nc1nc(-c2ccc(F)cc2)cs1	25*	15	-10	-33	19	16
Cc1cccc(OCc2n(CC(=O)OC3CC(C)CCC3C(C)C)c3ccccc3[n+]2C)c1 (stereo not given)	28*	x	-25	-49	24*	39*
Cc1ccc(-c2noc(CCCN3C(=O)c4ccccc4C3=O)n2)cc1	10	11	4	0	x	x
CCOC(=O)C1(CC2CCCCO2)CCN(Cc2nccn2-c2cccc(C)c2)CC1 (stereo not given)	8	x	-4	1	x	x
COc1ccc2c(c1)c(=O)c(C(=O)c1ccccc1)cn2Cc1ccc(C)cc1	12	10	-17	-48	x	x
O=[N+]([O-])c1ccc(/C=N/NC2=NS(=O)(=O)c3ccccc32)cc1	-1	x	-9	1	x	x
CCOC(=O)C1(Cc2ccccc2)CCN(Cc2cccn2-c2cccnc2)CC1	30*	x	-8	-9	15	8
CCNS(=O)(=O)c1ccc2c(c1)NCC2	2	0	0	2	x	x
Cc1ccc(-n2cccn2)c(CN2CCCC(C(=O)c3ccc4c(c3)OCO4)C2)c1 (stereo not given)	28*	x	-25	-28	24*	28*
Nc1ccccc1C(=O)NNc1ncc(C(F)(F)F)cc1Cl	21*	5	-28	-80	5	8
Cc1ccc(-c2ccc(C(=O)O)[nH]2)cc1	28*	11	-43	-39	7	8
Cc1ccc(CS(=O)(=O)c2ccc(C(=O)N3CCCCC3)cc2[N+](=O)[O-])cc1	1	x	2	-8	x	x
CCc1nccn1S(=O)(=O)c1ccc2ccc(C)cc2c1	34*	15	-43	-36	16	15
CC(=O)c1cccc(NC(=O)CN2C(=S)NC(C)(C)CC2C)c1 (stereo not given)	2	x	-10	-1	x	x
O=C1N(c2ccccc2)C[C@@H]2C[C@@H](c3cc4ccccc4o3)N3CCC[C@@]123	27*	x	-5	-8	18	12
COc1cccc(OCC(=O)Nc2ccccc2-c2ccccc2)c1	24*	x	-11	-23	15	12
O=C(O)c1cc2c(ccc3ccccc32)o1	32*	14	-21	-30	13	15
O=C(COC(=O)COc1ccc2ccccc2c1)NCC(F)(F)F	29*	x	-32	-50	18	13
O=C(COC(=O)C1CCN(C(=O)c2ccc(Cl)cc2)CC1)NC1CCS(=O)(=O)C1 (stereo not given)	1	x	13	7	x	x
COc1ccc(NC(=O)c2ccc(CNS(=O)(=O)c3cccc(OC)c3)cc2)cc1	-8	-1	10	19	x	x
CC(=O)c1ccc(NC(=O)c2cnsn2)cc1	-7	x	-4	7	x	x
C=CCNCCCCOc1c(Cl)cc(C)cc1Br	21*	10	-19	-35	12	18*
CCCCNC(=S)N(C)/N=C/c1ccc2c(c1)OCO2	22*	10	-17	-21	9	11
SMILES	NPY Y1 blocker	NPY-Y2 antag	NPY-Y2 PAM-ag	NPY-Y1 PAM-ag	NPY-Y1 ant conf	NPY-Y2 antag ct
N#Cc1nc(-c2ccco2)oc1N1CCCC1	-6	7	-8	-7	x	x
CCc1ccc2c(c1)C(c1ccc([N+](=O)[O-])cc1)=NNC(c1ccc(Br)cc1)=N2	5	0	11	-7	x	x
O=C(Nc1cccc(Cl)c1)c1csc(-c2ccccc2)n1	23*	16	-40	-22	6	8
COc1ccc(C(=O)Nc2ccc(Cl)cc2C(=O)NCc2ccco2)cc1OC	25*	16	-156	-160	25*	24*
Cc1ccc(C(=O)c2cc([N+](=O)[O-])ccc2N2CCCCC2)cc1	22*	16	-2	-62	12	26*
Cc1ccc(C2C3=C(CC(C)(C)CC3=O)NC3=C2C(=O)c2ccccc23)cc1 (stereo not given)	22*	7	-7	-16	14	18*
